Source: ChEMBL document CHEMBL4316644, “Eudesmane Glycosides from Ambrosia artemisiifolia (Common Ragweed) as Potential Neuroprotective Agents” (J Nat Prod, 2019)
Activity calls are given as the source filed them. The rule behind the calls is not given here.

Assays:
[1] = system: HT-22; test: Neuroprotective against amyloid beta (42 residues)-induced cell death in mouse HT22 cells transfected with pEGFP-C1/Abeta42 assessed as increase in cell viability at 40 uM measured after 24 hrs by MTT assay; format: functional, cell-based
How it was run: (§1)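 HT22 cells seeded at 4000 cells/well for 2–3 h at 37 °C, 5% CO2, then transfected with 0.2 μg pEGFP-C1/Aβ42 plasmid by Lipofectamine 2000. After 10 h, compounds were added in medium, mostly at 40 μM, some at 5 μM or at 10, 20 and 40 μM. Incubation continued 24 h, then MTT (2 mg/mL) viability read-out. Mean ± SD, n = 3, versus untreated Aβ42-transfected cells.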

[2] = system: HT-22; test: Neuroprotective against amyloid beta (42 residues)-induced cell death in mouse HT22 cells transfected with pEGFP-C1/Abeta42 assessed as increase in cell viability up to 80 uM measured after 24 hrs by MTT assay; format: functional, cell-based
[3] = system: HT-22; test: Cytotoxicity against mouse HT22 cells assessed as reduction in cell viability at 40 uM measured after 24 hrs by MTT assay; format: cell-based; settings: ht-22, 24 h
How it was run: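 Untransfected HT22 mouse hippocampal cells grown in DMEM with 10% FBS and penicillin/streptomycin, seeded at 4000 cells/well, then incubated 24 h. Compounds in DMSO, diluted in serum-free medium (final DMSO 0.1 to 0.2% v/v), applied for 24 h. MTT (2 mg/mL) added for 4 h in the dark, formazan dissolved in DMSO, absorbance read at 550 nm.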

[4] = system: HT-22; test: Neuroprotective against amyloid beta (42 residues)-induced cell death in mouse HT22 cells transfected with pEGFP-C1/Abeta42 assessed as increase in cell viability measured after 24 hrs by MTT assay; format: functional, cell-based; how it was run: as §1
[5] = system: HT-22; test: Neuroprotective against amyloid beta (42 residues)-induced cell death in mouse HT22 cells transfected with pEGFP-C1/Abeta42 assessed as increase in fluorescence intensity at 40 uM measured after 24 hrs by fluorescence microscopic analysis; format: functional, cell-based
How it was run: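 HT22 cells grown on glass coverslips, transfected with Aβ42 plasmid for 10 h. Medium then replaced with fresh medium containing 2% FBS, with or without compounds at 40 μM, for 24 h. Cells washed once with PBS. Fluorescence and bright-field images were captured by fluorescence microscopy to view GFP condensation.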

[6] = system: HT-22; test: Neuroprotective against amyloid beta (42 residues)-induced cell death in mouse HT22 cells transfected with pEGFP-C1/Abeta42 assessed as decrease in fluorescence intensity at 40 uM measured after 24 hrs by flow cytometry

| Structure (SMILES) | Activity [1] | further results |
| --- | --- | --- |
| CC(=O)O[C@@H]1C[C@H]2[C@H](C)[C@H]3OC(=O)[C@@H](C)[C@H]3CC[C@]2(C)[C@H]1OC(C)=O | Active |  |
| C=C1CC[C@@H]2[C@](C)(CO)[C@H](O)CC[C@@]2(C)[C@@H]1C/C=C1/C(=O)OC[C@H]1O |  | Activity [2]: Active |
| C=C(C(=O)O)[C@H]1C[C@]2(C)C(=O)CC[C@]23O[C@H]1C[C@@H]3C | Active |  |
| C=C1C(=O)O[C@@H]2C[C@@H](C)[C@@H]3C[C@@H](OC(C)=O)[C@H](OC(C)=O)[C@@]3(C)C[C@H]12 |  | Activity [3]: Toxic |
| CC1=CC[C@H](O)[C@@]2(C)[C@@H](O)C[C@@H](C(C)C)[C@@H](O[C@@H]3O[C@H](CO)[C@@H](O)[C@H](O)[C@H]3O)[C@H]12 | Active | Activity [4]: Dose-dependent effect; Activity [5]: Active; Activity [6]: Active |
| CC1=CC[C@H](OC(=O)C[C@](C)(O)CC(=O)O)[C@@]2(C)[C@@H](O)C[C@@H](C(C)C)[C@@H](O[C@@H]3O[C@H](CO)[C@@H](O)[C@H](O)[C@H]3O)[C@H]12 | Active |  |
| C=C1C(=O)O[C@@H]2[C@H]3C(C)=CC[C@H]3[C@](C)(O)C[C@H](O)[C@@H]12 [CUMAMBRIN B] |  | Activity [3]: Toxic |
| O=C(/C=C/c1ccc(O)cc1)NCCCCN(CCCNC(=O)/C=C/c1ccc(O)cc1)C(=O)/C=C/c1ccc(O)cc1 | Active |  |
| C=C1CC[C@@H](O[C@@H]2O[C@H](CO)[C@@H](O)[C@H](O)[C@H]2O)[C@]2(C)CC[C@@H](C(C)C)[C@H](O)[C@@H]12 | Active |  |
| CC1=CC[C@H](O)[C@@]2(C)[C@@H](OC(=O)C[C@](C)(O)CC(=O)O)C[C@@H](C(C)C)[C@@H](O[C@@H]3O[C@H](CO)[C@@H](O)[C@H](O)[C@H]3O)[C@H]12 | Active |  |
| CC1=CC[C@H](O[C@@H]2OC[C@@H](O)[C@H](O)[C@H]2O)[C@@]2(C)[C@@H](O)C[C@@H](C(C)C)[C@@H](O[C@@H]3O[C@H](CO)[C@@H](O)[C@H](O)[C@H]3O)[C@H]12 | Active | Activity [4]: Dose-dependent effect; Activity [5]: Active; Activity [6]: Active |
| CC(=O)OC[C@H]1O[C@@H](O[C@@H]2[C@H](C(C)C)C[C@H](OC(=O)C[C@](C)(O)CC(=O)O)[C@]3(C)[C@@H](O)CC=C(C)[C@@H]23)[C@H](O)[C@@H](O)[C@@H]1O | Active |  |
